Assay results from ChEMBL document CHEMBL4406851, “Design, synthesis and biological evaluation of cinnamic acid derivatives with synergetic neuroprotection and angiogenesis effect” (Eur J Med Chem, 2019).

Columns and labels:
SH-SY5Y = experiment: Neuroprotective activity against H2O2-induced cell damage in human SH-SY5Y cells assessed as increase in cell viability preincubated for 24 hrs followed by H2O2 addition and measured after 4 hrs by MTT assay; format: functional, cell-based
Summary of the method: (§1)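 Cells at 3.5×10^4 cells/mL in 96-well plates were grown 24 h (37 °C, 5% CO2). Test agent was added at five concentrations for 24 h, then H2O2 (4.8 mM stock) to model and drug wells. After PBS washes, MTT (5 mg/mL) was added for 4 h, formazan was dissolved in DMSO and OD was read at 550 nm. Proliferation rate = (drug − injury OD)/(control − injury OD). EC50 came from a formula using maximum concentration and summed, maximal and minimal rates.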

[1] = Neuroprotective activity against H2O2-induced cell damage in human HBMEC2 cells assessed as increase in cell viability preincubated for 24 hrs followed by H2O2 addition and measured after 4 hrs by MTT assay; format: functional, cell-based; settings: HBMEC-2; summary of the method: as §1

Row | SMILES | EC50 (SH-SY5Y) | EC50 [1]
1 | COc1cc(CNC(=O)/C=C/c2ccc(OCc3nc(C)c(C)nc3C)cc2)ccc1O | 5.37 µM | 12.5 µM
2 | COc1cc(OC)c(OC)cc1/C=C/C(=O)NCc1ccc(OCc2nc(C)c(C)nc2C)c(OC)c1 | 3.62 µM | 12.5 µM
3 | COc1cccc(/C=C/C(=O)NCc2ccc(OCc3nc(C)c(C)nc3C)c(OC)c2)c1 | 4.32 µM | 9.87 µM
4 | COc1ccc(OC)c(/C=C/C(=O)NCc2ccc(OCc3nc(C)c(C)nc3C)c(OC)c2)c1 | 11 µM | 11.8 µM
5 | COc1cc(/C=C/C(=O)NCc2ccc(O)c(OC)c2)cc(OC)c1 | 4.86 µM | 7.81 µM
6 | COc1ccc(/C=C/C(=O)NCc2ccc(O)c(OC)c2)cc1 | 11.4 µM | 10.4 µM
7 | Cc1nc(C)c(C)nc1C [LIGUSTRAZINE] | 17.6 µM | 15.2 µM
8 | COc1cc(CNC(=O)/C=C/c2ccc(OC)c(OC)c2OC)ccc1O | 7.45 µM | 4.82 µM
9 | COc1cc(CNC(=O)/C=C/c2ccccc2OC)ccc1O | 5.98 µM | 6.48 µM
10 | COc1cc(CNC(=O)/C=C/c2cccc(O)c2)ccc1O | 8.62 µM | 5.75 µM
11 | CC1=NN(c2ccccc2)C(=O)C1 [EDARAVONE] | 3.75 µM | 4.61 µM
12 | COc1cc(CNC(=O)/C=C/c2ccc(OC)c(OCc3nc(C)c(C)nc3C)c2)ccc1O | 9.25 µM | 9.3 µM
13 | COc1cc(/C=C/C(=O)NCc2ccc(OCc3nc(C)c(C)nc3C)c(OC)c2)cc(OC)c1 | 8.66 µM | 12.9 µM
14 | COc1cc(CNC(=O)/C=C/c2ccc(OCc3nc(C)c(C)nc3C)cc2)ccc1OCc1nc(C)c(C)nc1C | 7.77 µM | 21.4 µM
15 | COc1cc(CNC(=O)/C=C/c2cccc(OC)c2OC)ccc1OCc1nc(C)c(C)nc1C | 7.15 µM | 6.31 µM
16 | COc1cc(CNC(=O)/C=C/c2ccc(OC)c(OC)c2)ccc1O | 11 µM | 8.85 µM
17 | COc1cc(CNC(=O)/C=C/c2cccc(OCc3nc(C)c(C)nc3C)c2)ccc1OCc1nc(C)c(C)nc1C | 8.7 µM | 12.8 µM
18 | COc1ccc(/C=C/C(=O)NCc2ccc(OCc3nc(C)c(C)nc3C)c(OC)c2)cc1O | 8.56 µM | 13.5 µM
19 | COc1ccc(OC)c(/C=C/C(=O)NCc2ccc(O)c(OC)c2)c1 | 9.5 µM | 10.5 µM
20 | COc1cccc(/C=C/C(=O)NCc2ccc(O)c(OC)c2)c1 | 5.24 µM | 7.11 µM
21 | COc1cc(CNC(=O)/C=C/c2cccc(OC)c2OC)ccc1O | 5.49 µM | 13.1 µM
22 | COc1cc(CNC(=O)/C=C/c2ccccc2)ccc1O | 3.66 µM | 9.8 µM

Row | SMILES | EC50 (SH-SY5Y) | EC50 [1]
23 | COc1ccc(/C=C/C(=O)NCc2ccc(OCc3nc(C)c(C)nc3C)c(OC)c2)cc1OC | 4.47 µM | 15.8 µM
24 | COc1cc(CNC(=O)/C=C/c2ccccc2O)ccc1OCc1nc(C)c(C)nc1C | 5.3 µM | 6.07 µM
25 | COc1cc(CNC(=O)/C=C/c2cccc(OCc3nc(C)c(C)nc3C)c2)ccc1O | 8.09 µM | 10.6 µM
26 | COc1cc(CNC(=O)/C=C/c2ccc(OC)c(OC)c2OC)ccc1OCc1nc(C)c(C)nc1C | 3.84 µM | 18.1 µM
27 | COc1cc(CNC(=O)/C=C/c2ccc(O)cc2)ccc1OCc1nc(C)c(C)nc1C | 3.74 µM | 6.23 µM
28 | COc1cc(CNC(=O)/C=C/c2ccccc2OCc2nc(C)c(C)nc2C)ccc1OCc1nc(C)c(C)nc1C | 6.28 µM | 15.1 µM
29 | COc1ccc(/C=C/C(=O)NCc2ccc(OCc3nc(C)c(C)nc3C)c(OC)c2)cc1 | 5.05 µM | 6.56 µM
30 | COc1cc(CNC(=O)/C=C/c2ccc(O)cc2)ccc1O | 6 µM | 8.04 µM
31 | COc1cc(/C=C/C(=O)NCc2ccc(OCc3nc(C)c(C)nc3C)c(OC)c2)ccc1OCc1nc(C)c(C)nc1C | 11.1 µM | 14.5 µM
32 | COc1cc(CNC(=O)/C=C/c2ccccc2OCc2nc(C)c(C)nc2C)ccc1O | 12 µM | 6.65 µM
33 | COc1cc(CNC(=O)/C=C/c2cc(OC)c(OC)c(OC)c2)ccc1O | 5.91 µM | 2.59 µM
34 | COc1cc(CNC(=O)CCCC/C=C/C(C)C)ccc1O [CAPSAICIN] | 14 µM | 16.4 µM
35 | COc1cc(CNC(=O)/C=C/c2ccc(OC)c(OCc3nc(C)c(C)nc3C)c2)ccc1OCc1nc(C)c(C)nc1C | 11.6 µM | 14.6 µM
36 | COc1cc(/C=C/C(=O)NCc2ccc(OCc3nc(C)c(C)nc3C)c(OC)c2)ccc1O | 13.4 µM | 5.81 µM
37 | COc1cc(CNC(=O)/C=C/c2cccc(O)c2)ccc1OCc1nc(C)c(C)nc1C | 3.68 µM | 6.17 µM
38 | COc1cc(/C=C/C(=O)NCc2ccc(O)c(OC)c2)ccc1O | 9.3 µM | 6.34 µM
39 | COc1cc(CNC(=O)/C=C/c2ccccc2)ccc1OCc1nc(C)c(C)nc1C | 7.31 µM | 4.99 µM
40 | COc1cc(CNC(=O)/C=C/c2ccccc2O)ccc1O | 9.76 µM | 7.46 µM
41 | COc1cc(CNC(=O)/C=C/c2ccc(OCc3nc(C)c(C)nc3C)c(OC)c2)ccc1O | 10.2 µM | 11.6 µM
42 | COc1cc(CNC(=O)/C=C/c2cc(OC)c(OC)c(OC)c2)ccc1OCc1nc(C)c(C)nc1C | 11.5 µM | 3.55 µM
43 | COc1ccc(/C=C/C(=O)NCc2ccc(O)c(OC)c2)cc1O | 7.85 µM | 11.8 µM
44 | COc1ccccc1/C=C/C(=O)NCc1ccc(OCc2nc(C)c(C)nc2C)c(OC)c1 | 7.15 µM | 12 µM
